Cneo AK release = Cryptococcus neoformans cell lysis inducers, primary screen, AK release luminescence, single concentration; 360,000 compounds, 0.2% hits; lysis activity, % at 15 µM; C. neoformans lysis, adenylate kinase release luminescence, 4 h; normalised: neutral wells 0, clomiphene wells 100;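 active means mean lysis activity across replicates of at least 80%, whatever share of replicates individually reach that level; inactive means mean lysis activity below 80%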
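Material: C. neoformans cells | Amount: Yeast cell density of 5 × 10^6 cells/mL | Medium: Fresh YPD growth medium | Dosing: Single dose | Times: Static 4 h at 37 °C with compound, 1 h detection | Detection: AK luminescence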
Rtt109 HAT inh = inhibitors of C. albicans Rtt109/Vps75 HAT, primary screen, biochemical, ThioGlo CoA-SH fluorescence, plate reader; Histone acetyltransferase RTT109 (Candida albicans (strain SC5314 / ATCC MYA-2876)), …; purified Rtt109/Vps75, 4 h; inhibition, % at 34.9 µM; 330,000 compounds, 0.16% hits; AID 540336, 2011;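 active means inhibition of at least 50% in every replicate; inconclusive means best replicate reaches 50% inhibition but some replicates fall short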
dFosB activator = activators of delta FosB homodimer, primary screen, biochemical, fluorescence polarization, TAMRA-CDK5 oligo, single point. Protein FosB (Mus musculus), P13346. purified delta FosB; percent of positive-control signal above neutral wells. activation, % at 25 µM. 340,000 compounds, 0.99% hits. AID 493131, 2011;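 active means mean activation above about 17%, with every replicate also reaching it, limit read from the data, passing the limit was not always enough; inconclusive means only one of the two conditions met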
Target sequence (P13346 whole entry, looked up): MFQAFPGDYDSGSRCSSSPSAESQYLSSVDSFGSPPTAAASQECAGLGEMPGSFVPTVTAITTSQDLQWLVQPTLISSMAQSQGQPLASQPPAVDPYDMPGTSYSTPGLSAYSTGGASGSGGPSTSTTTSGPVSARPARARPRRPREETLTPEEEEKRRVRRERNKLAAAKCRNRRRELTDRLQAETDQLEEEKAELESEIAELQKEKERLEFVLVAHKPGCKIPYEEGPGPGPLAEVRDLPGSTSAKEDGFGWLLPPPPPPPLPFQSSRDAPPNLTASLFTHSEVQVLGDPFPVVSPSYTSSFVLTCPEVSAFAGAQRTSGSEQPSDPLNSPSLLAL
miR-122 sensor = miR-122 Renilla sensor signal increase in Huh7, primary screen, miR-122 inhibitor project, cell-based, single point, plate reader. Huh7 miR-122 Renilla luciferase sensor, 48 h; neutral wells = 0, positive control = 100. activation (reporter increase), % at 12.5 µM. 340,000 compounds, 0.3% hits. AID 602342, 2012;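 active means mean replicate activation score at least 90 and every replicate individually at or above 90; inconclusive means only one of the two criteria met; inactive means neither criterion met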;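 further: higher luciferase means less miR-122 activity so hits act as miR-122 inhibitors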
INS-1E GSIS act = GLuc luminescence reporter in INS-1E cells, primary screen for activators of glucose-dependent secretion of insulin; INS-1E GLuc reporter insulin secretion, 2-3 h; activation, % at 16.6 µM; 370,000 compounds, 0.61% hits; AID 743287, 2014;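 active means lowest replicate activation of at least 40%, so every replicate reaches that level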;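 further: 0% = median of neutral control wells and 100% = median of IBMX positive control wells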
Env fusion inh = inhibitors of HIV-1 Env-driven cell-cell fusion, primary screen, HeLa-JRFL effector, CEM21 target cells, luciferase; 360,000 compounds, 1.1% hits; inhibition, % at 12.3 µM;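 active means mean replicate inhibition score of at least 50 and every replicate individually at or above 50; inconclusive means only one of the two criteria met; inactive means mean below 50 and not all replicates reaching 50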;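 further: 0% = plate neutral controls and 100% = maraviroc near 300 nM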
* marks the source's active call; other numbers are inactive results; u = inconclusive; x = no result shown; ! = not confirmed by another sample; [ ] = remark or other dose. This is a sample that favours compounds with a hit; in the whole collection about 2.4% have one here.

SMILES	Cneo AK release	Rtt109 HAT inh	dFosB activator	miR-122 sensor	INS-1E GSIS act	Env fusion inh
COc1ccc(C2NC(=O)C(C#N)=C(S)N2c2ccccc2)cc1OC (configuration not stated)	x	-6	-7	x	-10	0
Cc1ccc(Cn2c(N)nc3ccccc32)cc1	0	-4	-8	-2	-3	59*
Cc1ccc(COC(=O)c2cc(S(=O)(=O)N3CCCCC3)ccc2N2CCOCC2)cc1	x	-3	-12	-5	-5	76*
C[C@H](CO)N1C[C@H](C)[C@H](CN(C)C(=O)Nc2cccc3ccccc23)Oc2c(NC(=O)c3ccncc3)cccc2C1=O	-1	x	x	5[16.7 µM]	11	0[16.7 µM]
Cc1ccc(Cc2c(-c3ccc(Cl)cc3)nc3cc(C)c(Br)c(C)n23)cc1	-1	x	x	1	x	-2
CCS(=O)(=O)N1CC2(C1)[C@H](c1ccccc1)[C@H](CO)N2CCC(F)(F)F	x	x	x	x	13	x
COC(=O)c1c(NC(=O)COc2ccc(Cl)cc2)sc2c1CC(C)(C)NC2(C)C	5	-5	3	x	-19	57*
CCCCCCOc1ccc(/C(C)=N/NC2=NCCN2)cc1[N+](=O)[O-]	x	9	55*	x	-7	-13
CCCNC(=O)N1CC2(C1)CN(C(=O)c1ccncc1)[C@H](CO)c1[nH]c3cc(OC)ccc3c12	x	x	x	x	10	x
C[C@@H]1CN([C@H](C)CO)S(=O)(=O)c2ccc(/C=C/c3ccccc3)cc2O[C@H]1CN(C)C(=O)NC1CCCC1	9	x	x	14[16.7 µM]	-5	-18[16.7 µM]
Cc1ccccc1S(=O)(=O)N(C)C[C@@H]1OCc2ccccc2-c2c(n(C)c3ccccc23)C(=O)N([C@H](C)CO)C[C@@H]1C	6	x	x	3	-19	74*
COc1nc(-c2ccccc2)c2cc(C)ccc2n1	-2	-13	-9	-3	72*	10
CCN(C[C@H]1N[C@@](CC)(C(=O)OC)[C@H]2C(=O)N(Cc3ccccc3)C(=O)[C@@H]12)C(=O)c1ccc(F)cc1	0	-2	-4	-6	-14	56*
CCN(C[C@H]1N[C@@](CC)(C(=O)OC)[C@H]2C(=O)N(C)C(=O)[C@@H]12)S(=O)(=O)c1ccc(OC)cc1	-2	-4	-6	0	52*	20
COc1ccc(CCNC(=O)COC(=O)c2cccn2C)cc1	0	5	-3	-4	19	78*
CSc1cccc(N2CC(C(=O)Nc3cccc(S(=O)(=O)N4CCCC4)c3)CC2=O)c1 (configuration not stated)	2	3	-16	6	-29	116*
Cc1ccc(C(=O)Nc2ccc3ncccc3c2)cc1	129*	-1	-27	x	11	-20
COc1ccc(-c2nnn(Cc3nc(N)nc(N4CCOCC4)n3)n2)cc1OC	-3	1	-9	1	96*	x
Cc1ccc(Nc2nc(NCCO)c3ccccc3n2)cc1C	-13	6	32*	-22	-13	11
Cc1ccccc1S(=O)(=O)NCC[C@@H]1CC[C@H](NS(=O)(=O)c2ccccc2C)[C@@H](CO)O1	2	x	x	-4[16.7 µM]	5	-3[16.7 µM]
C/C(=N/NS(=O)(=O)c1ccc(C(C)C)cc1)c1ccncc1	-1	9	-3	x	-17	3
Nc1nc(SCC(=O)NCc2ccccc2Cl)[nH]c(=O)c1NC(=O)c1ccccc1F	x	7	12	4	13	-2
COc1ccc(S(=O)(=O)N(C)C[C@@H]2OCCCC[C@@H](C)Oc3ccc(NC(=O)Nc4ccccc4)cc3C(=O)N([C@H](C)CO)C[C@H]2C)cc1	0	x	x	-5[16.7 µM]	-12	76*[16.7 µM]
COCCCn1c(=O)/c(=C\c2ccc(OC(F)F)c(OC)c2)s/c1=C(/C#N)C(N)=O	x	-38	-4	x	11	-12
Cc1ccc(NC(=S)Nc2ccc(F)cc2)cc1C	4	50*	0	25	x	-14
SMILES	Cneo AK release	Rtt109 HAT inh	dFosB activator	miR-122 sensor	INS-1E GSIS act	Env fusion inh
COc1cccc(C(=O)Oc2ccc(/C=N/Nc3ccc(C(=O)O)cc3)cc2OC)c1	-1	18	-2	2	-19	-5
C[C@H](CO)N1C[C@H](C)[C@H](CN(C)Cc2ccncc2)Oc2ccc(NC(=O)c3ccncc3)cc2CC1=O	-1	x	x	5[16.7 µM]	14	-3[16.7 µM]
C=CCN1C(=S)CC(c2ccccc2)=Nc2ccccc21	-4	-9	-6	x	-2	92*
COc1ccc(NC(=O)c2csc(C)c2)cc1OC	-7	-3	-1	-9	57*	22
O=C(Nc1ccc(S(=O)(=O)Nc2nccs2)cc1)c1ccc(F)cc1	1	-7	2	-1	-10	0
Cc1ccccc1S(=O)(=O)N1C[C@H](O)COC[C@H]2O[C@@H](CC(=O)NCc3ccccc3Cl)CC[C@@H]21	1	x	x	-6[16.7 µM]	1	57*[16.7 µM]
CC(C)NC(=O)Nc1ccc2c(c1)C(=O)N([C@H](C)CO)C[C@@H](C)[C@H](CN(C)C(=O)Nc1ccccc1)OCCCC[C@@H](C)O2	118*	x	x	-4[16.7 µM]	-8	-1[16.7 µM]
O=C1C=C(N2CCOCC2)c2cccc3cccc1c23	-1	x	x	x	-7	27
NC(N)=N/N=C/c1ccc(Cl)c(Cl)c1	1	x	x	-8	x	14
Cc1noc(C)c1NC(=O)Nc1ccc2c(c1)C(=O)N([C@@H](C)CO)C[C@@H](C)[C@@H](CN(C)Cc1ccc(Cl)c(Cl)c1)OCCCC[C@@H](C)O2	1	x	x	-15[16.7 µM]	-15	-41[16.7 µM]
Cc1ccc(C(=O)c2cnc3ccccc3c2-c2ccccc2)cc1	3	0	-8	8	x	83*
CC(C)(C)S(=O)N1Cc2cc(C(=O)O)nc(-c3cccc(C#CCC4CCCC4)c3)c2[C@@H]1CCO (some centres not stated)	x	x	x	x	-16	x
CCOC(=O)C1=CCN(S(=O)(=O)c2ccc(F)cc2)C1c1cccc(Cl)c1 (configuration not stated)	-5	x	x	-1	-15	16
O=S(=O)(NCC[C@@H]1CC[C@@H](NS(=O)(=O)c2ccccc2Cl)[C@H](CO)O1)c1ccc(Cl)cc1	11	x	x	x	-22	57*[16.7 µM]
CCCC(=O)N1CC2(CCN(C(=O)NC(C)C)CC2)c2c([nH]c3cc(OC)ccc23)[C@@H]1CO	x	x	x	x	8	x

Source: PubChem (Broad Institute)
